Rows were chosen to be rich in hits. Some 6.5% of all compounds tested hit in one or more screens of this group.
Ecoli tolC: blocks growth of E. coli BW25113 tolC mutant; OD615; growth inhibition, % at 10 µM (by protocol); actives 2.2% (n = 65,000); AID 573;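 active = growth inhibition at or above a cutoff equal to the mean over every tested compound plus 3 SD, cut at about 60% in these data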;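 also: growth measured after 20 h incubation at 37 °C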
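Test system – E. coli BW25113 ΔtolC::kan, tolC deletion mutant strain · Detection – OD at 615 nm · Buffer or medium – LB with kanamycin 50 µg/mL · Times – 20 h compound exposure of bacteria at 37 °C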
E coli WT exp: blocks growth of wild type E. coli BW25113. OD600 absorbance. growth inhibition, % at 100 µM. actives 0.15% (n = 98,000);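 active = growth inhibition above about 50% at one test dose, limit read from the data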;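 also: growth measured after 20 h incubation at 37 °C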
Calb biofilm kill: kills Candida albicans biofilms; C. albicans biofilm + clotrimazole, Alamar Blue; inhibition, % at 6 µM; actives 0.14% (n = 85,000);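 active = inhibition above 20%; inactive = inhibition below 20%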;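 also: preformed 24 hr biofilms exposed to compound for 48 hr; 0% = biofilm without compound and 100% = blank killed by clotrimazole plus chlorhexidine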
PostGolgi yeast: growth inhibition of a yeast mutant, post-Golgi transport screen. inhibition, % at 10 µM. actives 0.9% (n = 98,000). AID 739. post-Golgi transport phenotypic cell assay;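 also: yeast cells grown in 1536-well plates; yeast grown about 18 h at 30C before absorbance read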
PostGolgi ctrl: inhibits growth of the yeast control strain. efflux-deficient yeast background strain, growth absorbance A615, 16 h. inhibition, % at 10 µM. actives 5% (n = 98,000). AID 738
PTK2B oligo ant: Pyk2 (human) oligomerization antagonism | Q14289 | Q293 cells, Pyk2 FERM NanoBiT luminescence; stronger effect = lower value | z-score (the deposit names both 25 µM and 10 µM) | actives 0.83% (n = 99,000);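 active = Z-score of -3 or lower, scaled per plate to the spread of control and sample wells; inactive = z-score above -3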;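 also: negative z-score means lost luminescence so less FERM oligomerization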
Target sequence (Q14289 whole entry, looked up): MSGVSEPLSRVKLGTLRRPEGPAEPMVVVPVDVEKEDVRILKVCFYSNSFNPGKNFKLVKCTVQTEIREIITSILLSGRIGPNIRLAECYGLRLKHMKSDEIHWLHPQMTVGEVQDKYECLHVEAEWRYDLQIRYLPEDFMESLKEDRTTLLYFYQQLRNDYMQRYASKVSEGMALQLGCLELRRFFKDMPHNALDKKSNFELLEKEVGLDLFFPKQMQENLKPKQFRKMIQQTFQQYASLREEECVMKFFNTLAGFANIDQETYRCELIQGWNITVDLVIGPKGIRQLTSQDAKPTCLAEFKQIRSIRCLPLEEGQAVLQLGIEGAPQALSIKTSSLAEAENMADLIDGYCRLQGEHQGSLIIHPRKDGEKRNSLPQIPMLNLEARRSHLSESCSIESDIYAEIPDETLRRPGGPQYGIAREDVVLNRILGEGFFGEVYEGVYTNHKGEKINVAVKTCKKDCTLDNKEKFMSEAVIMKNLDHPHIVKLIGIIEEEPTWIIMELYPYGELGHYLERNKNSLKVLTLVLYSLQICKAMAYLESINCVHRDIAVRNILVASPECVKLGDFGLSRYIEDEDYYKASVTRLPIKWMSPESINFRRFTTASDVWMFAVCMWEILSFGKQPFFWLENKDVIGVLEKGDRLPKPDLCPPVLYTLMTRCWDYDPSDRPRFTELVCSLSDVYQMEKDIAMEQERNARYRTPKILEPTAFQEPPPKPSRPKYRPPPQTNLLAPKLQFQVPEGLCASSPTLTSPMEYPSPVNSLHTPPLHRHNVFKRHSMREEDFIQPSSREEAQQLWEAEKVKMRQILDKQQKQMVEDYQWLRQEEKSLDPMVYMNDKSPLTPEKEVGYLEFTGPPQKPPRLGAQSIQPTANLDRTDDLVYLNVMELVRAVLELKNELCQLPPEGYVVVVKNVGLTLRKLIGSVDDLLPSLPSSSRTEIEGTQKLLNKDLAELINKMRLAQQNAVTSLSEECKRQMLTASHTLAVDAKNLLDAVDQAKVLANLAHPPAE
* hit, by the source's call; . = no result given. Rule as the data show it, unless noted: active = inhibition above about 30%; inactive = the rest.

SMILES	Ecoli tolC	E coli WT exp	Calb biofilm kill	PostGolgi yeast	PostGolgi ctrl	PTK2B oligo ant
O=C(Nc1ccc2cn[nH]c2c1)c1ccc(Cl)c(S(=O)(=O)N2CCOCC2)c1	.	.	.	.	.	0.62
CCCCOc1[nH]c2nc(-c3ccco3)n(Cc3ccco3)c(=N)c2c1C#N	78*	-2	0	7	17	0.12
Cc1nc2ccc(NC(=O)N3CCSCC3)cc2s1	-13	1	8	18	31*	0.41
O=C(CSc1cn(Cc2ccccc2)c2ccccc12)N1CCOCC1	.	-4	5	13	23	.
C=CCCCCCCCCc1nc(=S)[nH][nH]1	.	10	4	9	67*	0.25
COCCOC(=O)c1c(C)oc2ccc(NS(=O)(=O)c3ccccc3)cc12	35	-1	3	-6	14	-0.88
CCc1cc(-c2n[nH]c(=S)n2Cc2ccccc2)cs1	.	-4	.	13	20	-0.47
Cc1ccc(S(=O)(=O)c2c(C)nn(C(C)(C)C)c2OC(=O)c2ccco2)cc1	-6	7	-2	7	16	-0.71
CCN(CC)CCNC(=O)C1c2ccccc2C(=O)N(CCOC)C1c1ccc(F)cc1 (stereo not drawn)	.	-1	7	-12	1	-0.39
CC1CCC(C(C)C)C(OCC(O)CN2CCN(Cc3ccccc3)CC2)C1 (stereo not drawn)	.	18	.	103*	30*	1.5
CCC1(C)Cc2ccccc2-c2nc3n(c(=O)c21)CCCCC3 (stereo not drawn)	100*	2	9	-2	27	-1.4
Cc1ccc(C2Oc3ccccc3C3=C2C(c2cccs2)n2ncnc2N3)cc1 (stereo not drawn)	.	-7	0	18	39*	-2
Cc1cc(-c2nc3c4c5c(sc4[nH]c(=O)n3n2)CCC5)c(C)o1	29	1	4	0	31*	1.2
Cc1ccccc1-c1nc(S(=O)(=O)c2ccc(Br)cc2)c(NCc2cccnc2)o1	.	-11	5	0	31*	-3.4*
O=C(Cn1cc(C(=O)C2CC2)c2ccccc21)NCc1ccc2c(c1)OCO2	.	-9	4	6	4	-0.26
C=CCn1cnc2c(c1=O)c1nc3ccccc3nc1n2/N=C/c1cc(OC)c(OC)c(OC)c1	77*	4	8	20	2	-2.1
O=C(CSc1nc2ccccc2o1)Nc1nc2ccc(Br)cc2s1	.	-7	.	11	-5	1.7
O=C(NCCN1CCCC1)c1ccc(CS(=O)(=O)c2c(Cl)cccc2Cl)o1	-4	6	-8	2	2	.
O=C1c2ccccc2C(O)N1Cc1ccco1 (stereo not drawn)	-1	20	6	-5	2	.
CCC(=O)N1CN(S(=O)(=O)c2ccc(C)cc2)CC1C (stereo not drawn)	-20	1	5	-1	2	-0.41
Cc1c(NC(=S)NC(=O)C2CCCCC2)c(=O)n(-c2ccccc2)n1C	.	.	.	.	.	0.9
CCN(CC)S(=O)(=O)c1ccc2nc(NC(=O)c3cccs3)sc2c1	23	-8	.	-3	8	-2.4
COc1ccc2cc3cc(C(=O)NCc4ccccn4)oc3nc2c1	-13	-19	.	10	2	0.4
Cc1ccccc1C(=O)NNC(=O)c1ccc(F)cc1	.	4	.	-1	-1	0.53
O=c1c(-c2ccc3c(c2)OCCO3)coc2cc(O)cc(O)c12	49	1	3	-3	3	-3.7*
SMILES	Ecoli tolC	E coli WT exp	Calb biofilm kill	PostGolgi yeast	PostGolgi ctrl	PTK2B oligo ant
O=C(Nc1ccc(S(=O)(=O)N2CCN(c3ccccc3)CC2)cc1)c1cccs1	.	-6	1	-4	25	-1.3
COc1ccc(OC)c(N(CC(=O)Nc2ccc(NC(C)=O)cc2)S(C)(=O)=O)c1	-16	-2	5	5	31*	-0.53
Cc1nc(-c2ccccn2)sc1C(=O)Nc1ccc(Cl)c(Cl)c1	.	-12	.	21	8	-0.53
COC(=O)c1nn(-c2ccc(OC)cc2)c(=O)cc1Oc1cccc(Cl)c1	.	2	.	-1	17	-0.93
Cc1onc(-c2ccccc2)c1C(N)=O	2	1	.	4	42*	0.14
CCOc1ccc(-n2c(N)c(C(=O)NCc3ccco3)sc2=S)cc1	.	4	3	-2	8	-0.05
O=C1CCCC2=C1C(c1ccccc1)CC(=O)N2c1ccccc1 (stereo not drawn)	-2	-2	4	-2	35*	0.53
CCCCN1C2=NCCCN2c2ccccc21	.	8	5	3	2	0.05
CCCCOC(=O)N/N=C/C=C/c1ccccc1	.	.	.	.	.	0.21
Cc1cccc(C2Nc3ccccc3C(=O)N2CCc2ccccc2)n1 (stereo not drawn)	4	-2	.	-11	7	-1.1
COCCN(CCOC)S(=O)(=O)c1ccc(C(=O)Nc2nnc(C)o2)cc1	-17	-6	.	0	5	0.21
CCOc1ccc(OCCN2C(=O)NC(Cc3c[nH]c4ccccc34)C2=O)cc1 (stereo not drawn)	.	9	11	-4	19	0.47
COc1cccc(-c2cc(C(=O)Nc3c(C)nn(Cc4ccccc4C)c3C)no2)c1	71*	-6	5	4	15	2
COc1ccc(-c2cc(C(F)(F)F)nc(-n3cc(Cl)cn3)n2)cc1	.	0	-3	12	41*	1.4
Cn1c(/C(C#N)=C/C2CC=CCC2)nc2ccccc21 (stereo not drawn)	3	-2	4	-9	24	0.01
C/C(CCC12CC3CC(CC(C3)C1)C2)=N\NC(N)=S	.	-2	-1	86*	45*	-0.05
CSc1nc(N)nc(SCC(=O)c2ccccc2)c1C#N	17	-6	9	-21	0	-2
Cn1nc(C(F)(F)F)c(C#N)c1N1CCN(c2ccccc2)CC1	.	-4	11	10	72*	-0.74
COc1ccc(C2C3=C(CCCC3=O)Nc3nc(-c4cc(OC)c(OC)c(OC)c4)nn32)cc1OC (stereo not drawn)	4	7	0	33*	1	-0.84
CCOC(=O)c1c(C)[nH]c(C(=O)COC(=O)C2(C)CC2(Cl)Cl)c1C (stereo not drawn)	.	3	6	-9	17	-1.6
CCCn1c(C)cc(C(=O)COC(=O)c2cc(S(=O)(=O)NCC(C)C)c(Cl)cc2Cl)c1C	.	-5	-3	-4	18	-0.45
COc1ccc2cnn(-c3ccccc3C)c(=O)c2c1OC	-10	0	.	3	0	0.76
O=C(CSc1nnnn1C1CCCCC1)Nc1cccc(NC(=O)c2ccco2)c1	73*	-5	3	-8	16	-1.1
O=c1c2cc3c(cc2[nH]c(=S)n1CCN1CCOCC1)OCO3	-6	-5	-7	-1	36*	1.3
CC1=C(C)/C(=N\OS(=O)(=O)c2ccccc2)C=CC1=O	.	7	8	-5	27	1.3
CNC(=S)N(Cc1ccc2c(c1)OCO2)C1CC(=O)N(c2ccc(F)cc2)C1=O (stereo not drawn)	.	1	.	0	-2	-0.19
O=C(CSc1nc2ccccc2c(=O)n1C1CC1)NCc1ccccc1	13	-12	-3	2	36*	-0.22
CC1CCN(S(=O)(=O)c2cn(CC(=O)N3CC(C)CC(C)C3)c(=O)c3ccccc23)CC1 (stereo not drawn)	.	.	.	.	.	0.67

Source: PubChem BioAssay (several laboratories)
